Results of several laboratories.
Target: Discoidin domain-containing receptor 2 (DDR2, Homo sapiens, UniProt Q16832)
Sequence (Q16832 22-855, as in one of the studies): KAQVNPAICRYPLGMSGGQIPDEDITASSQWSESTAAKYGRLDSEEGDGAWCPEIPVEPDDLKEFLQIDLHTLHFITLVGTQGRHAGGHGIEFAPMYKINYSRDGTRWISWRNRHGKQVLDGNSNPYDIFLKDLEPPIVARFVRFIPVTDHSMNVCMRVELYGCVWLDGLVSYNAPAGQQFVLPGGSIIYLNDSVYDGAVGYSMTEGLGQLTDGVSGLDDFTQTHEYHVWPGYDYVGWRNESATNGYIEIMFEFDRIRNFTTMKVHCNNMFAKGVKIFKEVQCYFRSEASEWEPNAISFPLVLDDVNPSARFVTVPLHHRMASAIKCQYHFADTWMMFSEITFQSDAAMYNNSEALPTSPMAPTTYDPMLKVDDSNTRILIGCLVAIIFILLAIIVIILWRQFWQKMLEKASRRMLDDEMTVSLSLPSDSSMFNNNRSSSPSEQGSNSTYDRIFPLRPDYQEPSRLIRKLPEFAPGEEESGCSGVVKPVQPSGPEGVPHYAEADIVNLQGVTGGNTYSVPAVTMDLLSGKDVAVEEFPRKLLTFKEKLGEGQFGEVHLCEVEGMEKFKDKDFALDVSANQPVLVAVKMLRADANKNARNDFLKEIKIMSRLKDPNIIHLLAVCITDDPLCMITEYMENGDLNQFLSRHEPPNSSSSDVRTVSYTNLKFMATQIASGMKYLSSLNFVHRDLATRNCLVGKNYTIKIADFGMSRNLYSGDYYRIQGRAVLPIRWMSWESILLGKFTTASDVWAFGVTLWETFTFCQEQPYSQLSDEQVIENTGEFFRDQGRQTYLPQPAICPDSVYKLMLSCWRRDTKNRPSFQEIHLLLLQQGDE

| Compound | observed | method | tested at | remaining binding |
| --- | --- | --- | --- | --- |
| O=C(c1ccc(Nc2ncc(Cl)c(-c3cc4ccccc4s3)n2)cc1)N1CCC(N2CCCC2)CC1 | binding | competition with immobilised ligand | 1 µM | 23% |
| CC(C)(O)c1cncc(-c2nc3ccc(F)cc3n2C2CC2)c1 | cell-free assay | competition with immobilised ligand | 1 µM | 100% |
| FC(F)(F)Oc1cccc(-c2cnc3ccc(-c4ccncc4)nn23)c1 | cell-free assay | competition with immobilised ligand | 5 µM | 55% |
| c1cnn2ncc(-c3ccnc(N4CCC45COC5)n3)c2c1 | binding | – | 1 µM | 83% |
| O=C(NCC1CCOCC1)c1n[nH]cc1NC(=O)c1c(F)cccc1F | binding | competition with immobilised ligand | 1 µM | 100% |
| O=C(NCCCN1CCOCC1)c1ccc(Nc2ncc(Cl)c(-c3ccc(Cl)s3)n2)cc1 | binding | competition with immobilised ligand | 1 µM | 61% |
| C[C@@H]1CCN(c2nccc(-c3cnn4ncccc34)n2)C1 | binding | – | 1 µM | 66% |
| O=C(c1ccc(Nc2nccc(-c3cc4ccccc4s3)n2)cc1)N1CCC(N2CCCC2)CC1 | binding | competition with immobilised ligand | 1 µM | 20% |
| COc1ccnn2ncc(-c3ccnc(N(C)C)n3)c12 | binding | – | 1 µM | 67% |
| CS(=O)(=O)NCC[C@H](NC(=O)c1cncc2c1cnn2-c1ccc(F)cc1)c1ccnc(S(C)(=O)=O)c1 | cell-free assay | competition with immobilised ligand | 1 µM | 100% |
| F[C@@H]1CCN(c2nccc(-c3cnn4ncccc34)n2)C1 | binding | – | 1 µM | 91% |
| O=C(O)c1cc(-c2ccc(C3CCNCC3)cc2)c2ccc(-c3ccc(C(F)(F)F)cc3)cc2c1 | cell-free assay | competition with immobilised ligand | 1 µM | 100% |
| CN(c1nccc(-c2cnn3ncccc23)n1)C1CC1 | binding | – | 1 µM | 100% |
| Nc1cnc(N2CCc3cc(S(=O)(=O)Nc4c(F)cc(Cl)cc4F)cc(N4CCCC4=O)c32)nc1 | cell-free assay | competition with immobilised ligand | 1 µM | 100% |
| CNC(=O)[C@@H]1CC[C@@H](n2c(-c3ccc4cnccc4c3)nc3ccc(C(=O)NCc4cccc(C(N)=O)c4)cc32)C1 | binding | competition with immobilised ligand | 1 µM | 93% |
| O=C(N[C@H]1CCCCC/C=C\C2C[C@@]2(C(=O)O)NC(=O)[C@@H]2C[C@@H](Oc3ccncc3)CN2C1=O)OC1CCCC1 (some centres unmarked) | cell-free assay | competition with immobilised ligand | 1 µM | 100% |
| C=CC(=O)N1CCC(C(=O)NCC(=O)N2CCN(c3nc(-c4cnc(N)nc4C(F)F)nc(N4CCOCC4)n3)CC2)CC1 | binding | competition with immobilised ligand | 1 µM | 83% |
| CCN1CCN(Cc2ccc(C(=O)Nc3ccc(C)c(Oc4ccc5c(c4)CC(=O)N5)c3)cc2C(F)(F)F)CC1 | binding | competition with immobilised ligand | 1 µM | 14% |
| O=c1nc(-c2ccccn2)sc2ccccc12 | cell-free assay | competition with immobilised ligand | 1 µM | 100% |
| CC1CCCN1c1nccc(-c2cnn3ncccc23)n1 (centres unmarked) | binding | – | 1 µM | 100% |
